According to ChEMBL document CHEMBL4715745, “Synthesis and biological evaluation of novel FK228 analogues as potential isoform selective HDAC inhibitors” (Eur J Med Chem, 2016):

How the values were obtained:
St-4 = experiment: Growth inhibition of human St-4 cells measured after 48 hrs by sulforhodamine B assay; format: functional
In short: (§1)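 Panel of 39 human cancer cell lines tested at the Japanese Foundation for Cancer Research. Five concentrations per compound, spanning 10⁻¹¹–10⁻⁷ M, 10⁻¹⁰–10⁻⁶ M or 10⁻⁸–10⁻⁴ M, were used to build dose-response curves. GI₅₀ is the concentration giving 50% growth inhibition relative to control.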

ACHN = experiment: Growth inhibition of human ACHN cells measured after 48 hrs by sulforhodamine B assay; format: functional; in short: as §1
NCI-H23 = experiment: Growth inhibition of human NCI-H23 cells measured after 48 hrs by sulforhodamine B assay; format: functional; in short: as §1
[1] = Growth inhibition of human BSY1 cells measured after 48 hrs by sulforhodamine B assay; format: functional; settings: BSY-1; in short: as §1
U-251 = experiment: Growth inhibition of human U-251 cells measured after 48 hrs by sulforhodamine B assay; format: functional; in short: as §1
OVCAR-3 = experiment: Growth inhibition of human OVCAR-3 cells measured after 48 hrs by sulforhodamine B assay; format: functional; in short: as §1
MCF7 = experiment: Growth inhibition of human MCF7 cells measured after 48 hrs by sulforhodamine B assay; format: functional; in short: as §1
LOX IMVI = experiment: Growth inhibition of human LOX IMVI cells measured after 48 hrs by sulforhodamine B assay; format: functional; in short: as §1
SNB-75 = experiment: Growth inhibition of human SNB-75 cells measured after 48 hrs by sulforhodamine B assay; format: functional; in short: as §1
HCT-15 = experiment: Growth inhibition of human HCT-15 cells measured after 48 hrs by sulforhodamine B assay; format: functional; in short: as §1
RXF 631 = experiment: Growth inhibition of human RXF 631 cells measured after 48 hrs by sulforhodamine B assay; format: functional; in short: as §1
[2] = biological target: T1, Protein deacetylase HDAC6 (Mus musculus, UniProt Q9Z2V5); experiment: Inhibition of mouse HDAC6 expressed in 293T cells using Ac-KGLGK(Ac)-MCA as substrate incubated for 30 mins in presence of 0.1 mM DTT by fluorescence plate reader assay; set-up: species or system HEK293T
T1 sequence (Q9Z2V5 whole entry): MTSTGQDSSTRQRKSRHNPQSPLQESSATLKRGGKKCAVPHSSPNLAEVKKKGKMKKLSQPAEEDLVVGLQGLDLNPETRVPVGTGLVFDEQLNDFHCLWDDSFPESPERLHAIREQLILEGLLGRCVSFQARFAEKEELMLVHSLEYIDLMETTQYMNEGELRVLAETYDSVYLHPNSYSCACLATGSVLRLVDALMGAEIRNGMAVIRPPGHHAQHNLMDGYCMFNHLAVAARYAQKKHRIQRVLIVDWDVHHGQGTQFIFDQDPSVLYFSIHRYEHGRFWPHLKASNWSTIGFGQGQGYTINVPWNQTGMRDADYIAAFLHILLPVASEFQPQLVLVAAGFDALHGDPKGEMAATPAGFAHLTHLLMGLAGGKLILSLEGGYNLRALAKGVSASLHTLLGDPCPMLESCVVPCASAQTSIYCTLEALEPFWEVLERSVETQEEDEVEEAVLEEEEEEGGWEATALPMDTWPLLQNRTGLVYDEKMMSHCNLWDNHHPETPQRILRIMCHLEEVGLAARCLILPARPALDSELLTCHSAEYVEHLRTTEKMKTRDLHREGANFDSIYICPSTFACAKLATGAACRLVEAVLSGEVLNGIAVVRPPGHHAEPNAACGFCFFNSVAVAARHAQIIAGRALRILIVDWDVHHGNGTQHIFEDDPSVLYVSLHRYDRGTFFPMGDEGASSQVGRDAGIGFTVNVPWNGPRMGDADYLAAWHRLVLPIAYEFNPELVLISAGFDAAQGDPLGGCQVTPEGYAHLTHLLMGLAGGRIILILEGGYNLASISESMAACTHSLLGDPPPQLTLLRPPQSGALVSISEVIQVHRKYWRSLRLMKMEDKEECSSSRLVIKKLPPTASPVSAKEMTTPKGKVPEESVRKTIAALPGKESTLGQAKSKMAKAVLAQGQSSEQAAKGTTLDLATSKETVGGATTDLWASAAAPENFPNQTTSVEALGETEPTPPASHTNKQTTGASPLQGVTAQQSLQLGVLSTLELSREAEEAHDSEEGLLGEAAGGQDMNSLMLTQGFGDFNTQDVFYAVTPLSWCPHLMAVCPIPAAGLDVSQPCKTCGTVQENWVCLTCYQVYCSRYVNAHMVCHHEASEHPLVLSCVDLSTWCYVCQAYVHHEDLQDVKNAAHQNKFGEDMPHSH
In short: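 HDAC enzyme assay run in the presence of 0.1 mM dithiothreitol (DTT); IC₅₀ determined.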

SF-295 = experiment: Growth inhibition of human SF-295 cells measured after 48 hrs by sulforhodamine B assay; format: functional; in short: as §1
HT-29 = experiment: Growth inhibition of human HT-29 cells measured after 48 hrs by sulforhodamine B assay; format: functional; in short: as §1
[3] = Selectivity index, ratio of IC50 for mouse HDAC6 expressed in 293T cells to IC50 for human HDAC1 expressed in 293T cells using Ac-KGLGK(Ac)-MCA as substrate incubated for 30 mins in presence of 0.1 mM DTT by fluorescence plate reader assay; settings: 0.5 h
In short: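 Ratio of HDAC6 IC₅₀ to HDAC1 IC₅₀, taken as selectivity for class I HDAC1 over class II HDAC6. Both enzyme assays were run in the presence of 0.1 mM DTT.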

KM12 = experiment: Growth inhibition of human KM12 cells measured after 48 hrs by sulforhodamine B assay; format: functional; in short: as §1
SK-OV-3 = experiment: Growth inhibition of human SK-OV-3 cells measured after 48 hrs by sulforhodamine B assay; format: functional; in short: as §1
[4] = Growth inhibition of human HBC4 cells measured after 48 hrs by sulforhodamine B assay; format: functional; in short: as §1
MKN-28 = experiment: Growth inhibition of human MKN-28 cells measured after 48 hrs by sulforhodamine B assay; format: functional; in short: as §1
HCT-116 = experiment: Growth inhibition of human HCT-116 cells measured after 48 hrs by sulforhodamine B assay; format: functional; in short: as §1
MKN-74 = experiment: Growth inhibition of human MKN-74 cells measured after 48 hrs by sulforhodamine B assay; format: functional; in short: as §1
MKN-45 = experiment: Growth inhibition of human MKN-45 cells measured after 48 hrs by sulforhodamine B assay; format: functional; in short: as §1
MKN-1 = experiment: Growth inhibition of human MKN-1 cells measured after 48 hrs by sulforhodamine B assay; format: functional; in short: as §1
SF-539 = experiment: Growth inhibition of human SF-539 cells measured after 48 hrs by sulforhodamine B assay; format: functional; in short: as §1
[5] = Growth inhibition of human HBC5 cells measured after 48 hrs by sulforhodamine B assay; format: functional; in short: as §1
OVCAR-8 = experiment: Growth inhibition of human OVCAR-8 cells measured after 48 hrs by sulforhodamine B assay; format: functional; in short: as §1
OVCAR-4 = experiment: Growth inhibition of human OVCAR-4 cells measured after 48 hrs by sulforhodamine B assay; format: functional; in short: as §1
NCI-H522 = experiment: Growth inhibition of human NCI-H522 cells measured after 48 hrs by sulforhodamine B assay; format: functional; in short: as §1
PC-3 = experiment: Growth inhibition of human PC-3 cells measured after 48 hrs by sulforhodamine B assay; format: functional; in short: as §1
HCC 2998 = experiment: Growth inhibition of human HCC 2998 cells measured after 48 hrs by sulforhodamine B assay; format: functional; in short: as §1
NCI-H460 = experiment: Growth inhibition of human NCI-H460 cells measured after 48 hrs by sulforhodamine B assay; format: functional; in short: as §1
DMS-273 = experiment: Growth inhibition of human DMS-273 cells measured after 48 hrs by sulforhodamine B assay; format: functional; in short: as §1
DMS-114 = experiment: Growth inhibition of human DMS-114 cells measured after 48 hrs by sulforhodamine B assay; format: functional; in short: as §1
MKN-7 = experiment: Growth inhibition of human MKN-7 cells measured after 48 hrs by sulforhodamine B assay; format: functional; in short: as §1
SF-268 = experiment: Growth inhibition of human SF-268 cells measured after 48 hrs by sulforhodamine B assay; format: functional; in short: as §1
NCI-H226 = experiment: Growth inhibition of human NCI-H226 cells measured after 48 hrs by sulforhodamine B assay; format: functional; in short: as §1
A549 = experiment: Growth inhibition of human A549 cells measured after 48 hrs by sulforhodamine B assay; format: functional; in short: as §1
OVCAR-5 = experiment: Growth inhibition of human OVCAR-5 cells measured after 48 hrs by sulforhodamine B assay; format: functional; in short: as §1
SNB-78 = experiment: Growth inhibition of human SNB-78 cells measured after 48 hrs by sulforhodamine B assay; format: functional; in short: as §1
Histone deacetylase 1 = Histone deacetylase 1 (Homo sapiens, UniProt Q13547); experiment: Inhibition of human HDAC1 expressed in 293T cells using Ac-KGLGK(Ac)-MCA as substrate incubated for 30 mins in presence of 0.1 mM DTT by fluorescence plate reader assay; set-up: species or system HEK293T
Chain of Histone deacetylase 1 (Q13547 whole entry): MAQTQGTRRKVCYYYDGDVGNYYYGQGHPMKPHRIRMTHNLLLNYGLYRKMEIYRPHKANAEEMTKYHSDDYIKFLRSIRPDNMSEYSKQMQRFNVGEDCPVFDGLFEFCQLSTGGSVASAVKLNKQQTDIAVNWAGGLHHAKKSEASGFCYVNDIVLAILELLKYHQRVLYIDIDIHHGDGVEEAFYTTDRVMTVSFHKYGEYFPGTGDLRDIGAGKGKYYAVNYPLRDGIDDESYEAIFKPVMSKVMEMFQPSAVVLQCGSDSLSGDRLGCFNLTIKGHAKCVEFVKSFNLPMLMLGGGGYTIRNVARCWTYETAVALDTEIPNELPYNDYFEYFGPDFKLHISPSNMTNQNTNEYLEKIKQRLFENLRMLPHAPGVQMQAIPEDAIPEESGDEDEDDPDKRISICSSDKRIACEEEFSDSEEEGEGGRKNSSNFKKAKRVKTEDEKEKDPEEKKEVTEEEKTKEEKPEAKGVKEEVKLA

DU-145 = experiment: Growth inhibition of human DU-145 cells measured after 48 hrs by sulforhodamine B assay; format: functional; in short: as §1
MDA-MB-231 = experiment: Growth inhibition of human MDA-MB-231 cells measured after 48 hrs by sulforhodamine B assay; format: functional; in short: as §1

## CC(C)[C@H]1NC(=O)C[C@H]2/C=C/CCSSC[C@@H](NC1=O)C(=O)N[C@@H](C)C(=O)NCC(=O)O2
St-4
  GI50: 62000 nM
ACHN
  GI50: 100000 nM
NCI-H23
  GI50: 27000 nM
[1]
  GI50: 27000 nM
U-251
  GI50: 17000 nM
OVCAR-3
  GI50: 16000 nM
MCF7
  GI50: 17000 nM
LOX IMVI
  GI50: 4500 nM
SNB-75
  GI50: 14000 nM
HCT-15
  GI50: 100000 nM
RXF 631
  GI50: 100000 nM
[2]
  IC50: 1020 nM
SF-295
  GI50: 51000 nM
HT-29
  GI50: 12000 nM
[3]
  Ratio IC50: 6
KM12
  GI50: 15000 nM
SK-OV-3
  GI50: 16000 nM
[4]
  GI50: 17000 nM
MKN-28
  GI50: 24000 nM
HCT-116
  GI50: 11000 nM
MKN-74
  GI50: 18000 nM
MKN-45
  GI50: 100000 nM
MKN-1
  GI50: 14000 nM
SF-539
  GI50: 15000 nM
[5]
  GI50: 21000 nM
OVCAR-8
  GI50: 31000 nM
OVCAR-4
  GI50: 22000 nM
NCI-H522
  GI50: 1700 nM
PC-3
  GI50: 13000 nM
HCC 2998
  GI50: 13000 nM
NCI-H460
  GI50: 43000 nM
DMS-273
  GI50: 47000 nM
DMS-114
  GI50: 15000 nM
MKN-7
  GI50: 43000 nM
SF-268
  GI50: 17000 nM
NCI-H226
  GI50: 21000 nM
A549
  GI50: 18000 nM
OVCAR-5
  GI50: 15000 nM
SNB-78
  GI50: 13000 nM
Histone deacetylase 1
  IC50: 184 nM
DU-145
  GI50: 15000 nM
MDA-MB-231
  GI50: 16000 nM

## CC(C)[C@H]1NC(=O)C[C@H]2/C=C/CCSSC[C@@H](NC1=O)C(=O)N[C@H](C)C(=O)NCC(=O)O2
St-4
  GI50: 410 nM
ACHN
  GI50: 270 nM
NCI-H23
  GI50: 31 nM
[1]
  GI50: 36 nM
U-251
  GI50: 19 nM
OVCAR-3
  GI50: 22 nM
MCF7
  GI50: 37 nM
LOX IMVI
  GI50: 11 nM
SNB-75
  GI50: 10 nM
HCT-15
  GI50: 6700 nM
RXF 631
  GI50: 110 nM
[2]
  IC50: 1010 nM
SF-295
  GI50: 71 nM
HT-29
  GI50: 13 nM
[3]
  Ratio IC50: 480
KM12
  GI50: 20 nM
SK-OV-3
  GI50: 19 nM
[4]
  GI50: 30 nM
MKN-28
  GI50: 440 nM
HCT-116
  GI50: 10 nM
MKN-74
  GI50: 35 nM
MKN-45
  GI50: 500 nM
MKN-1
  GI50: 36 nM
SF-539
  GI50: 10 nM
[5]
  GI50: 160 nM
OVCAR-8
  GI50: 31 nM
OVCAR-4
  GI50: 100 nM
NCI-H522
  GI50: 10 nM
PC-3
  GI50: 70 nM
HCC 2998
  GI50: 14 nM
NCI-H460
  GI50: 15 nM
DMS-273
  GI50: 89 nM
DMS-114
  GI50: 17 nM
MKN-7
  GI50: 260 nM
SF-268
  GI50: 31 nM
NCI-H226
  GI50: 110 nM
A549
  GI50: 15 nM
OVCAR-5
  GI50: 14 nM
SNB-78
  GI50: 10 nM
Histone deacetylase 1
  IC50: 2.1 nM
DU-145
  GI50: 21 nM
MDA-MB-231
  GI50: 21 nM
